Measured values published in ChEMBL document CHEMBL1148734, “Structure-activity relationships of phenyl-furanyl-rhodanines as inhibitors of RNA polymerase with antibacterial activity on biofilms” (J Med Chem, 2007).
Converted amounts (≈) assume the structure as drawn. The source made the active and inactive calls. The calls are words filed in the database; no cut-off is given here.

Legend:
[1] = tested on: Staphylococcus epidermidis; assay: Antibacterial activity against Staphylococcus epidermidis CIP 105777; format: functional
CHO = assay: Cytotoxicity against CHO cells; format: cell-based, Cricetulus griseus; details: chinese hamster
In short: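 CHO cells grown in RPMI with 5% fetal calf serum, then exposed to compounds 24 h at 37 °C without serum. MTT added at 300 µg/mL final, 3 h at 37 °C dark; acidified isopropanol added, 1 h at room temperature; OD at 595 nm.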

Escherichia coli [2] = assay: Antibacterial activity against Escherichia coli tolC CGSC 5633; format: functional
Escherichia coli [3] = assay: Inhibition of RNA polymerase sigma-70 transcription in Escherichia coli at 10 uM; format: functional
Bacillus anthracis = assay: Antibacterial activity against Bacillus anthracis 9131; format: functional
Clostridioides difficile = assay: Antibacterial activity against Clostridium difficile DSM 1296; format: functional
Staphylococcus aureus [4] = assay: Antibacterial activity against Staphylococcus aureus CIP 76.25; format: functional
[5] = tested on: Staphylococcus epidermidis; assay: Antibacterial activity against Staphylococcus epidermidis RP62A; format: functional
Staphylococcus aureus [6] = assay: Antibacterial activity against multidrug resistant Staphylococcus aureus 49589; format: functional
In short: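 Broth microdilution MIC following CLSI. Compounds were predissolved in DMSO and tested as serial 2-fold dilutions at final 100 to 0.4 µg/mL. Inoculum was 5 × 10⁵ CFU/mL, and plates were read after 18 h at 37 °C.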

Streptococcus pneumoniae = assay: Antibacterial activity against Streptococcus pneumoniae CIP 103566; format: functional

Compound: COCCN1C(=O)N/C(=C\c2ccc(-c3cccc(C(=O)O)c3)o2)C1=O
- MIC [1]: ≥ 100 µg/mL
- Activity (CHO): >= 100 ug ml-1
- MIC (Escherichia coli [2]): ≥ 100 µg/mL
- inhibition at 10 µM (Escherichia coli [3]): 85%

Compound: C=CCN1C(=O)/C(=C/c2ccc(-c3ccc(C(=O)NO)cc3)o2)SC1=S
- MIC [1]: ≥ 100 µg/mL
- MIC (Bacillus anthracis): 50 µg/mL (≈ 129 µM)
- MIC (Clostridioides difficile): ≥ 100 µg/mL
- MIC (Staphylococcus aureus [4]): ≥ 100 µg/mL
- Activity (CHO): >= 100 ug ml-1
- MIC (Escherichia coli [2]): 25 µg/mL (≈ 64.7 µM)
- MIC [5]: ≥ 100 µg/mL
- MIC (Staphylococcus aureus [6]): ≥ 100 µg/mL
- inhibition at 10 µM (Escherichia coli [3]): 100%
- MIC (Streptococcus pneumoniae): 25 µg/mL (≈ 64.7 µM)

Compound: CN1C(=O)/C(=C/c2ccc(-c3cccc(C(=O)O)c3)o2)SC1=S
- MIC [1]: > 100 µg/mL
- Activity (CHO): >= 100 ug ml-1
- MIC (Escherichia coli [2]): > 100 µg/mL
- inhibition at 10 µM (Escherichia coli [3]): 89%

Compound: C=CCN1C(=O)/C(=C/c2ccc(-c3ccc(C(N)=O)cc3)o2)SC1=S
- MIC [1]: ≥ 100 µg/mL
- MIC (Bacillus anthracis): 12.5 µg/mL (≈ 33.7 µM)
- MIC (Clostridioides difficile): ≥ 100 µg/mL
- MIC (Staphylococcus aureus [4]): ≥ 100 µg/mL
- Activity (CHO): >= 100 ug ml-1
- MIC (Escherichia coli [2]): 1.56 µg/mL (≈ 4.21 µM)
- MIC [5]: ≥ 100 µg/mL
- MIC (Staphylococcus aureus [6]): ≥ 100 µg/mL
- inhibition at 10 µM (Escherichia coli [3]): 102%
- MIC (Streptococcus pneumoniae): ≥ 100 µg/mL

Compound: C=CCN1C(=O)S/C(=C\c2ccc(-c3ccc(C(=O)O)cc3)o2)C1=O
- MIC [1]: ≥ 100 µg/mL
- Activity (CHO): >= 100 ug ml-1
- MIC (Escherichia coli [2]): ≥ 100 µg/mL
- inhibition at 10 µM (Escherichia coli [3]): 75%

Compound: C=CCN1C(=O)/C(=C/c2ccc(-c3ccc4c(c3)C(=O)OC4)o2)SC1=S
- MIC [1]: ≥ 100 µg/mL
- Activity (CHO): 50 µg/mL
- MIC (Escherichia coli [2]): ≥ 100 µg/mL
- inhibition at 10 µM (Escherichia coli [3]): 5%

Compound: C[C@@H]1O[C@@H]1P(=O)(O)O
- Activity (Staphylococcus aureus [6]): Active

Compound: C=CCN1C(=O)/C(=C/c2ccc(-c3ccc(OP(=O)(O)O)cc3)o2)SC1=S
- MIC [1]: ≥ 100 µg/mL
- Activity (CHO): 50 µg/mL
- MIC (Escherichia coli [2]): ≥ 100 µg/mL

Compound: CC1COc2c(N3CCN(C)CC3)c(F)cc3c(=O)c(C(=O)O)cn1c23 (centres undefined)
- Activity (Staphylococcus aureus [6]): inactive

Compound: C=CCN1C(=O)/C(=C/c2ccc(-c3ccc([N+](=O)[O-])cc3)o2)SC1=S
- MIC [1]: ≥ 100 µg/mL
- Activity (CHO): >= 100 ug ml-1
- MIC (Escherichia coli [2]): ≥ 100 µg/mL
- inhibition at 10 µM (Escherichia coli [3]): 3%

Compound: Cc1onc(-c2ccccc2)c1C(=O)N[C@@H]1C(=O)N2[C@@H]1SC(C)(C)[C@@H]2C(=O)O
- Activity (Staphylococcus aureus [6]): inactive

Compound: C=CCN1C(=O)/C(=C/c2ccc(-c3cccc(Cl)c3)o2)SC1=S
- MIC [1]: ≥ 100 µg/mL
- Activity (CHO): >= 100 ug ml-1
- MIC (Escherichia coli [2]): 12.5 µg/mL (≈ 34.5 µM)
- inhibition at 10 µM (Escherichia coli [3]): 76%

Compound: Cc1nnc(SCC2=C(C(=O)O)N3C(=O)[C@@H](NC(=O)Cn4cnnn4)[C@H]3SC2)s1
- Activity (Staphylococcus aureus [6]): inactive

Compound: C=CCN1C(=O)/C(=C/c2ccc(-c3ccccc3C(=O)O)o2)SC1=S
- MIC [1]: ≥ 100 µg/mL
- Activity (CHO): >= 100 ug ml-1
- MIC (Escherichia coli [2]): ≥ 100 µg/mL
- inhibition at 10 µM (Escherichia coli [3]): 72%

Compound: CC1(C)S[C@@H]2[C@H](NC(=O)Cc3ccccc3)C(=O)N2[C@H]1C(=O)O
- Activity (Staphylococcus aureus [6]): inactive

Compound: C=CCN1C(=O)/C(=C/c2ccc(Cc3ccc(C(=O)O)cc3)o2)SC1=S
- MIC [1]: ≥ 100 µg/mL
- Activity (CHO): >= 100 ug ml-1
- MIC (Escherichia coli [2]): ≥ 100 µg/mL
- inhibition at 10 µM (Escherichia coli [3]): 63%

Compound: CN(C)[C@@H]1C(O)=C(C(N)=O)C(=O)[C@@]2(O)C(O)=C3C(=O)c4c(O)cccc4[C@@](C)(O)[C@H]3C[C@@H]12
- Activity (Staphylococcus aureus [6]): inactive

Compound: C=CCN1C(=O)/C(=C/c2ccc(-c3ccc(C(=O)OC)cc3)o2)SC1=S
- MIC [1]: ≥ 100 µg/mL
- Activity (CHO): >= 100 ug ml-1
- MIC (Escherichia coli [2]): ≥ 100 µg/mL
- inhibition at 10 µM (Escherichia coli [3]): 10%

Compound: CO[C@H]1/C=C/O[C@@]2(C)Oc3c(C)c(O)c4c(O)c(c(/C=N/N5CCN(C)CC5)c(O)c4c3C2=O)NC(=O)/C(C)=C\C=C\[C@H](C)[C@H](O)[C@@H](C)[C@@H](O)[C@@H](C)[C@H](OC(C)=O)[C@@H]1C
- Activity (Staphylococcus aureus [6]): inactive

Compound: O=C(O)c1cccc(-c2ccc(C=C3C(=O)c4ccccc4C3=O)o2)c1
- MIC [1]: 50 µg/mL (≈ 145 µM)
- Activity (CHO): 50 µg/mL
- MIC (Escherichia coli [2]): 50 µg/mL (≈ 145 µM)
- inhibition at 10 µM (Escherichia coli [3]): 72%

Compound: NCC[C@H](O)C(=O)N[C@@H]1C[C@H](N)[C@@H](O[C@H]2O[C@H](CN)[C@@H](O)[C@H](O)[C@H]2O)[C@H](O)[C@H]1O[C@H]1O[C@H](CO)[C@@H](O)[C@H](N)[C@H]1O
- Activity (Staphylococcus aureus [6]): inactive

Compound: NC[C@H]1O[C@H](O[C@H]2[C@H](O)[C@@H](O[C@H]3O[C@H](CO)[C@@H](O)[C@H](N)[C@H]3O)[C@H](N)C[C@@H]2N)[C@H](N)C[C@@H]1O
- Activity (Staphylococcus aureus [6]): inactive

Compound: C#CCN1C(=O)S/C(=C\c2ccc(-c3ccc(C(=O)O)cc3)o2)C1=O
- MIC [1]: > 100 µg/mL
- Activity (CHO): >= 100 ug ml-1
- MIC (Escherichia coli [2]): > 100 µg/mL
- inhibition at 10 µM (Escherichia coli [3]): 100%

Compound: C=CCN1C(=O)/C(=C/c2ccc(-c3ccccc3)o2)SC1=S
- MIC [1]: ≥ 100 µg/mL
- MIC (Bacillus anthracis): 0.78 µg/mL (≈ 2.38 µM)
- MIC (Clostridioides difficile): ≥ 100 µg/mL
- MIC (Staphylococcus aureus [4]): ≥ 100 µg/mL
- Activity (CHO): >= 100 ug ml-1
- MIC (Escherichia coli [2]): 3.13 µg/mL (≈ 9.56 µM)
- MIC [5]: ≥ 100 µg/mL
- MIC (Staphylococcus aureus [6]): ≥ 100 µg/mL
- inhibition at 10 µM (Escherichia coli [3]): 46%
- MIC (Streptococcus pneumoniae): ≥ 100 µg/mL

Compound: CN[C@H](CC(C)C)C(=O)N[C@H]1C(=O)N[C@@H](CC(N)=O)C(=O)N[C@H]2C(=O)N[C@H]3C(=O)N[C@H](C(=O)N[C@H](C(=O)O)c4cc(O)cc(O)c4-c4cc3ccc4O)[C@H](O)c3ccc(c(Cl)c3)Oc3cc2cc(c3O[C@@H]2O[C@H](CO)[C@@H](O)[C@H](O)[C@H]2O[C@H]2C[C@](C)(N)[C@H](O)[C@H](C)O2)Oc2ccc(cc2Cl)[C@H]1O
- Activity (Staphylococcus aureus [6]): Active

Compound: CCN1CCN(C(=O)N[C@@H](C(=O)N[C@@H]2C(=O)N3[C@@H]2SC(C)(C)[C@@H]3C(=O)O)c2ccccc2)C(=O)C1=O
- Activity (Staphylococcus aureus [6]): inactive

Compound: CCC[C@@H]1C[C@@H](C(=O)N[C@@H]([C@H]2O[C@H](SC)[C@H](O)[C@@H](O)[C@H]2O)[C@H](C)Cl)N(C)C1
- Activity (Staphylococcus aureus [6]): inactive

Compound: C=CCN1C(=O)/C(=C/c2ccc(-c3cccc(C(F)(F)F)c3)o2)SC1=S
- MIC [1]: ≥ 100 µg/mL
- Activity (CHO): >= 100 ug ml-1
- MIC (Escherichia coli [2]): ≥ 100 µg/mL

Compound: CCn1cc(C(=O)O)c(=O)c2cc(F)c(N3CCNCC3)cc21
- Activity (Staphylococcus aureus [6]): inactive

Compound: CC(=O)O[C@H]1C[C@@]2(C)[C@@H](C[C@@H](O)[C@H]3[C@@]4(C)CC[C@@H](O)[C@@H](C)[C@@H]4CC[C@@]32C)/C1=C(\CCC=C(C)C)C(=O)O
- Activity (Staphylococcus aureus [6]): Active

Compound: O=C(O)CN1C(=O)/C(=C/c2ccc(-c3cccc(C(=O)O)c3)o2)SC1=S
- MIC [1]: ≥ 100 µg/mL
- Activity (CHO): >= 100 ug ml-1
- MIC (Escherichia coli [2]): ≥ 100 µg/mL
- inhibition at 10 µM (Escherichia coli [3]): 17%

Compound: CC1(C)S[C@@H]2[C@H](NC(=O)[C@H](N)c3ccc(O)cc3)C(=O)N2[C@H]1C(=O)O
- Activity (Staphylococcus aureus [6]): inactive

Compound: C=CCN1C(=O)/C(=C/c2ccc(-c3cc(N)cc(C(=O)O)c3)o2)SC1=S
- MIC [1]: ≥ 100 µg/mL
- Activity (CHO): >= 100 ug ml-1
- MIC (Escherichia coli [2]): ≥ 100 µg/mL
- inhibition at 10 µM (Escherichia coli [3]): 71%

Compound: C=CCN1C(=O)/C(=C/c2ccc(-c3ccc(S(=O)(=O)O)cc3)o2)SC1=S
- MIC [1]: ≥ 100 µg/mL
- Activity (CHO): >= 100 ug ml-1
- MIC (Escherichia coli [2]): ≥ 100 µg/mL
- inhibition at 10 µM (Escherichia coli [3]): 9%

Compound: C=CCN1C(=O)/C(=C/c2ccc(-c3cccc(N)c3)o2)SC1=S
- MIC [1]: ≥ 100 µg/mL
- Activity (CHO): >= 100 ug ml-1
- MIC (Escherichia coli [2]): ≥ 100 µg/mL
- inhibition at 10 µM (Escherichia coli [3]): 11%

Compound: O=C1NC(=O)/C(=C/c2ccc(-c3ccc(C(=O)O)cc3)o2)N1
- MIC [1]: ≥ 100 µg/mL
- Activity (CHO): >= 100 ug ml-1
- MIC (Escherichia coli [2]): ≥ 100 µg/mL
- inhibition at 10 µM (Escherichia coli [3]): 55%

Compound: GENTAMICIN
- Activity (Staphylococcus aureus [6]): inactive

Compound: O=C(O)c1ccc(-c2ccc(/C=C3\Sc4ccccc4C3=O)o2)cc1
- MIC [1]: > 100 µg/mL
- Activity (CHO): >= 100 ug ml-1
- MIC (Escherichia coli [2]): > 100 µg/mL
- inhibition at 10 µM (Escherichia coli [3]): 30%

Compound: O=C1NC(=S)S/C1=C\c1ccc(-c2ccc(C(=O)O)cc2)o1
- MIC [1]: ≥ 100 µg/mL
- Activity (CHO): >= 100 ug ml-1
- MIC (Escherichia coli [2]): ≥ 100 µg/mL
- inhibition at 10 µM (Escherichia coli [3]): 82%

Compound: CC(=O)/N=C1\NC(=O)/C(=C/c2ccc(-c3ccc(C(=O)O)cc3)o2)S1
- MIC [1]: ≥ 100 µg/mL
- Activity (CHO): >= 100 ug ml-1
- MIC (Escherichia coli [2]): ≥ 100 µg/mL
- inhibition at 10 µM (Escherichia coli [3]): 98%

Compound: CC[C@H]1OC(=O)[C@H](C)[C@@H](O[C@H]2C[C@@](C)(OC)[C@@H](O)[C@H](C)O2)[C@H](C)[C@@H](O[C@@H]2O[C@H](C)C[C@H](N(C)C)[C@H]2O)[C@](C)(O)C[C@@H](C)C(=O)[C@H](C)[C@@H](O)[C@]1(C)O
- Activity (Staphylococcus aureus [6]): inactive
